Drawing on ChEMBL document CHEMBL4196187, “Peloruside E (22-Norpeloruside A), a Pelorusane Macrolide from the New Zealand Marine Sponge Mycale hentscheli, Retains Microtubule-Stabilizing Properties” (J Nat Prod, 2018), this text covers Activity, IC50 and induction for 3 molecules.

Assay [1] deals with HL-60. Put plainly: Cell cycle arrest in human HL60 cells assessed as accumulation at G2/M phase at 100 nM after 18 hrs by propidium iodide staining based flow cytometry (reference value: 19%). The format is functional. (Flow cytometry measures light scatter and fluorescence of single cells or particles in a stream.)
Assay [2] concerns HL-60. Briefly: Cell cycle arrest in human HL60 cells assessed as accumulation at S phase at 100 nM after 18 hrs by propidium iodide staining based flow cytometry (reference value: 20%). It counts as functional.
Assay [3] deals with HL-60. Briefly: Growth inhibition of human HL60 cells after 48 hrs by MTT assay. The format is functional, cell-based. As to conditions: HL-60, 48 h. In a few lines:
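Human promyelocytic leukemia HL-60 cells; MTT cell proliferation read-out after 48 h incubation. IC50 derived from n = 3 replicates, reported as SEM.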
For orientation: Tetrazolium assays rely on reduction of a dye to a coloured formazan, in cell work by metabolically active cells.

The species named for another assay is Sus scrofa. Briefly: Induction of porcine brain tubulin polymerization at 2.8 uM measured at 1 min interval over 100 mins by fluorescence assay.
The subject of assay [4] is HL-60. Briefly: Cell cycle arrest in human HL60 cells assessed as accumulation at G1 phase at 500 nM after 18 hrs by propidium iodide staining based flow cytometry (reference value: 62%). The format is functional.
The test system of assay [5] is HL-60. Put plainly: Cell cycle arrest in human HL60 cells assessed as accumulation at G2/M phase at 500 nM after 18 hrs by propidium iodide staining based flow cytometry (reference value: 19%). The format is functional.
Assay [6] has as its system HL-60. Briefly: Cell cycle arrest in human HL60 cells assessed as accumulation at S phase at 500 nM after 18 hrs by propidium iodide staining based flow cytometry (reference value: 20%). The format is functional.
Assay [7] concerns HL-60. Put plainly: Cell cycle arrest in human HL60 cells assessed as accumulation at G1 phase at 100 nM after 18 hrs by propidium iodide staining based flow cytometry (reference value: 62%). The format is functional.
The subject of assay [8] is HL-60. Briefly: Cell cycle arrest in human HL60 cells assessed as accumulation at G2/M phase at 1500 nM after 18 hrs by propidium iodide staining based flow cytometry (reference value: 19%). It counts as functional.
Assay [9] has as its system HL-60. Briefly: Cell cycle arrest in human HL60 cells assessed as accumulation at G1 phase at 1500 nM after 18 hrs by propidium iodide staining based flow cytometry (reference value: 62%). It counts as functional.
In assay [10] the test system is HL-60. Briefly: Cell cycle arrest in human HL60 cells assessed as accumulation at S phase at 300 nM after 18 hrs by propidium iodide staining based flow cytometry (reference value: 20%). It counts as functional.
For assay [11], the system named is HL-60. Put plainly: Cell cycle arrest in human HL60 cells assessed as accumulation at S phase at 1500 nM after 18 hrs by propidium iodide staining based flow cytometry (reference value: 20%). It counts as functional.
Assay [12] relates to HL-60. Put plainly: Cell cycle arrest in human HL60 cells assessed as accumulation at G1 phase at 300 nM after 18 hrs by propidium iodide staining based flow cytometry (reference value: 62%). The format is functional.
Assay [13] concerns HL-60. Briefly: Cell cycle arrest in human HL60 cells assessed as accumulation at G2/M phase at 300 nM after 18 hrs by propidium iodide staining based flow cytometry (reference value: 19%). The format is functional.
Assay [14] has as its system HL-60. Briefly: Cell cycle arrest in human HL60 cells assessed as accumulation at S phase at 1000 nM after 18 hrs by propidium iodide staining based flow cytometry (reference value: 20%). The format is functional.
The subject of assay [15] is HL-60. Briefly: Cell cycle arrest in human HL60 cells assessed as accumulation at G2/M phase at 1000 nM after 18 hrs by propidium iodide staining based flow cytometry (reference value: 19%). The format is functional.
Assay [16] has as its system HL-60. Briefly: Cell cycle arrest in human HL60 cells assessed as accumulation at G1 phase at 1000 nM after 18 hrs by propidium iodide staining based flow cytometry (reference value: 62%). The format is functional.

Each structure is given as a SMILES string. Activity calls are given as the source filed them. The calls are words filed in the database; no cut-off is given here.

The term IC50 denotes the concentration that inhibits the measured activity by half. A high value points to weaker potency in that assay. In the case of `CC[C@H](/C=C(/C)[C@@H]1C[C@@H](OC)C[C@H](O)C(C)(C)[C@@]2(O)O[C@@H](C[C@@H](OC)[C@H](O)C(=O)O1)C[C@@H](OC)[C@H]2O)CO`, the Activity is given as 50% in the assay with HL-60 [1]; 23% with HL-60 [2]; 30% with HL-60 [4]; 47% in the assay on HL-60 [5]; 23% in the assay with HL-60 [6]; 27% in the assay on HL-60 [7]. The same molecule had an IC50 with HL-60 [3] of 19 nM. In addition, the induction entry in the assay listed under Sus scrofa is “Active”.
As to `CC[C@H](/C=C(/C)[C@@H]1C[C@@H](OC)C[C@H](O)[C@@H](C)[C@@]2(O)O[C@@H](C[C@@H](OC)[C@H](O)C(=O)O1)C[C@@H](OC)[C@H]2O)CO`, the Activity in the assay on HL-60 [8] is given as 49%; with HL-60 [9] it was 29%; with HL-60 [10], 22%; in the assay on HL-60 [11], 23%; in the assay with HL-60 [12], 38%; in the assay on HL-60 [13] it was 39%. This molecule also came in with a half-inhibitory concentration (IC50) with HL-60 [3] of 90 nM.
As for `CC(=O)O[C@H]1C(=O)[C@@]2(C)[C@H]([C@H](OC(=O)c3ccccc3)[C@]3(O)C[C@H](OC(=O)[C@H](O)[C@@H](NC(=O)c4ccccc4)c4ccccc4)C(C)=C1C3(C)C)[C@]1(OC(C)=O)CO[C@@H]1C[C@@H]2O` [PACLITAXEL], the Activity came to 19% in the assay on HL-60 [14], 53% in the assay with HL-60 [15] and 28% in the assay with HL-60 [16]. For the same molecule, the induction result in the assay filed under Sus scrofa is “Active”.
